Assay results: ChEMBL document CHEMBL1133538, “7-Deazaadenines bearing polar substituents: structure-activity relationships of new A(1) and A(3) adenosine receptor antagonists” (J Med Chem, 2000)
≈ marks a conversion by molar mass, not a printed value.

What was measured:
[1] = molecular target: Adenosine receptor A2a (Rattus norvegicus) (UniProt P30543); test: Binding affinity against adenosine A2A receptor in rat striatal membrane preparations using [3H]CGS-21680 at 30 uM; format: cell membranes; details: Striatum
How it was run: (§1)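 Rat striatal membranes, A2A-selective agonist [3H]CGS21680 at 5 nM. Compounds dissolved in DMSO, diluted into aqueous buffer. Value given as percent inhibition of radioligand binding at the single stated concentration.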

[2] = molecular target: T1, Adenosine receptor A1 (Rattus norvegicus) (UniProt P25099); test: Binding affinity against adenosine A1 receptor in rat brain cortical membrane preparations using [3H]CCPA at 30 uM; format: cell membranes
T1 sequence (whole entry): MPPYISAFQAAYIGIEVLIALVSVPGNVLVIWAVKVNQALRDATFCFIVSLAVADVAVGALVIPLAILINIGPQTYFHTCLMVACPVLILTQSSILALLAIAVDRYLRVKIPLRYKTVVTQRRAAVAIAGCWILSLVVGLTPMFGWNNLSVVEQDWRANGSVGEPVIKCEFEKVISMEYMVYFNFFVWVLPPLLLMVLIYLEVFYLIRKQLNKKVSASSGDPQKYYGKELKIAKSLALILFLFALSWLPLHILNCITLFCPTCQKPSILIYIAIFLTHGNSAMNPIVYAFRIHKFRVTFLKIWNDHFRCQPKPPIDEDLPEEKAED
How it was run: (§2)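 Rat brain cortical membranes with [3H]CCPA (0.5 nM) as A1 radioligand. Compounds from DMSO stock diluted into aqueous buffer. Value given as percent inhibition of specific radioligand binding at the single stated concentration.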

[3] = molecular target: T1, Adenosine receptor A1 (Rattus norvegicus); test: Ratio between solubility and Ki for A1 adenosine receptor
[4] = Solubility determined in […]-hydrochloride buffer at pH 7.4; format: physicochemical; details: in the assay text read “50 mM” for “50 nM”
How it was run: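 10 mM DMSO solution diluted 1:100 into 50 mM TRIS-HCl pH 7.4 (1% DMSO), shaken overnight at room temperature to equilibrium, centrifuged at 1000g, supernatant filtered through cotton. Dilutions analysed by HPLC with UV detection, concentration from calibration curves.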

[5] = molecular target: T2, Adenosine receptor A1 (Rattus norvegicus, UniProt P25099); test: Tested for its binding affinity at adenosine A1 receptor in rat brain cortical membrane preparations using [3H]CCPA as a radioligand; format: cell membranes
T2 sequence (P25099 whole entry): T1 sequence (whole entry)
How it was run: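 Rat brain cortical membranes, A1 agonist radioligand [3H]CCPA at 0.5 nM. Compounds dissolved in DMSO, diluted into aqueous buffer, tested at 5-7 concentrations in triplicate, at least three separate experiments.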

[6] = molecular target: T3, Adenosine receptor A2a (Rattus norvegicus, UniProt P30543); test: Binding affinity at adenosine A2A receptor in rat striatal membrane preparations using [3H]CGS-21680 at a 30 uM; format: cell membranes, Striatum
[7] = molecular target: Adenosine receptor A2a (Rattus norvegicus) (UniProt P30543); test: (§3) Binding affinity against adenosine A2A receptor in rat striatal membrane preparations using [3H]CGS-21680 at 10 uM; format: cell membranes; details: Striatum; how it was run: as §1
[8] = molecular target: Adenosine receptor A2a (Rattus norvegicus) (UniProt P30543); test: Binding affinity against adenosine A2A receptor in rat striatal membrane preparations at 30 uM; format: cell membranes; details: Striatum; how it was run: as §1
[9] = molecular target: T1, Adenosine receptor A1 (Rattus norvegicus); test: Binding affinity against adenosine A1 receptor in rat brain cortical membrane preparations using [3H]CCPA; format: cell membranes; details: concentration not given here
How it was run: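 Rat brain cortical membranes, A1 agonist radioligand [3H]CCPA at 0.5 nM. Compounds dissolved in DMSO, diluted into aqueous buffer, tested at 5-7 concentrations in triplicate, at least three separate experiments. IC50 from nonlinear curve fitting, converted to Ki with Cheng-Prusoff using KD 0.2 nM.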

[10] = molecular target: Adenosine receptor A2a (Rattus norvegicus) (UniProt P30543); test: Binding affinity against adenosine A2A receptor in rat striatal membrane preparations at 10 uM; format: cell membranes; details: Striatum; how it was run: as §1
[11] = molecular target: Adenosine receptor A1 (Homo sapiens) (UniProt P30542); test: Binding affinity against adenosine A1 receptor expressed in CHO cells using [3H]CCPA
[12] = molecular target: Adenosine receptor A2a (Rattus norvegicus) (UniProt P30543); test: Binding affinity against adenosine A2A receptor in rat striatal membrane preparations using [3H]CGS-21680 at 1 uM; format: cell membranes; details: Striatum; how it was run: as §1
[13] = molecular target: Adenosine receptor A2a (Rattus norvegicus) (UniProt P30543); test: Binding affinity against adenosine A2A receptor in rat striatal membrane preparations using [3H]CGS-21680 at 3 uM; format: cell membranes; details: Striatum; how it was run: as §1
[14] = molecular target: T1, Adenosine receptor A1 (Rattus norvegicus); test: Binding affinity against adenosine A1 receptor in rat brain cortical membrane preparations using [3H]CCPA at 100 uM; format: cell membranes; how it was run: as §2
[15] = molecular target: T3, Adenosine receptor A2a; test: as §3; format: cell membranes, Striatum

Adenosine receptor A2a (Rattus norvegicus), sequence (P30543 whole entry): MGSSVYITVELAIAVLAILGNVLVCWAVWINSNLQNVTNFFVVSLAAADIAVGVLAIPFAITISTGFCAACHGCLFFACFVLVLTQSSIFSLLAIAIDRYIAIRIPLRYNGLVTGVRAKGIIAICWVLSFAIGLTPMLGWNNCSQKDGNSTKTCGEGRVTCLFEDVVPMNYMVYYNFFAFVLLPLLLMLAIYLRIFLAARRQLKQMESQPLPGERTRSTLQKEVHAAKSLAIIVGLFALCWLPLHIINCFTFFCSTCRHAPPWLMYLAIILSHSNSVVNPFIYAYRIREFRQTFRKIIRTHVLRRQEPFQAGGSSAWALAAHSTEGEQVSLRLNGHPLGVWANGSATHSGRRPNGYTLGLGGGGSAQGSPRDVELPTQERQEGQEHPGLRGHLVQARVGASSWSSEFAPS
T3 sequence (P30543 whole entry): as above
Adenosine receptor A1 (Homo sapiens), sequence (P30542 whole entry, looked up): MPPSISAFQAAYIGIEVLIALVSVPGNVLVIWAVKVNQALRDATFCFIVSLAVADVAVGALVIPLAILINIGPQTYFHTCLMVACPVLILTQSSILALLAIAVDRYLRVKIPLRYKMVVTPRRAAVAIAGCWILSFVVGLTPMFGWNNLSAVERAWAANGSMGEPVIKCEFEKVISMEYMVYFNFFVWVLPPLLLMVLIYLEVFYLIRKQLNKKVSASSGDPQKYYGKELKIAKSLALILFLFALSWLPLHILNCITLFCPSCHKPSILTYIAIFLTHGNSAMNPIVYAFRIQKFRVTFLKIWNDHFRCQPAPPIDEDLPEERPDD

Structure (SMILES)	inhibition [1]	Ki [5]	further results
Nc1nc(-c2cccnc2)nc2c1c1c(n2-c2ccccc2)CCCC1	44%	–	–
Cc1c(C)n([C@H](C)c2ccccc2)c2nc(-c3cnccn3)nc(N)c12	–	560 nM	Ki [6]: 6.6 µM
Cc1[nH]c2nc(C(C)c3ccccc3)nc(N)c2c1C (stereo unspecified)	–	6840 nM	inhibition [7]: 10%
C[C@@H](c1ccccc1)n1c2c(c3c(N)nc(-c4ccncc4)nc31)CCCC2	–	–	inhibition [8]: 2%; inhibition [9]: 8%
Cc1c(C)n([C@H](C)c2ccccc2)c2nc(-c3ccco3)nc(N)c12	–	16 nM	Ki [6]: 0.49 µM
Cc1nc2nc(-c3ccccc3)[nH]c(N[C@H](C)c3ccccc3)c-2c1C	–	–	inhibition [7]: 23%
Nc1nc(-c2ccncc2)nc2c1c1c(n2-c2ccccc2)CCCC1	–	600 nM	inhibition [10]: 28%
C[C@H](c1ccccc1)n1c2c(c3c(N)nc(-c4cc[n+]([O-])cc4)nc31)CCCC2	–	1850 nM	inhibition [8]: 50%
CCC(CO)Nc1nc(-c2ccccc2)nc2c1c(C)c(C)n2C1CCCC1 (stereo unspecified)	22%	1240 nM	Ratio [3]: 11; solubility [4]: 13.2 µM (≈ 5 µg/mL)
Cc1c(C)n([C@H](C)c2ccccc2)c2nc(-c3ccccn3)nc(N)c12	43%	2100 nM	–
C[C@@H](c1ccccc1)n1c2ccccc2c2c(N)nc(-c3ccccn3)nc21	–	540 nM	Ratio [3]: 9; solubility [4]: 5 µM (≈ 1.83 µg/mL); inhibition [12]: 6%
Cc1c(C)n([C@H](C)c2ccccc2)c2nc(-c3cccs3)nc(N)c12	–	19 nM	Ki [6]: 5.4 µM
C[C@H](c1ccccc1)n1c2ccccc2c2c(N)nc(-c3cccs3)nc21	–	36 nM	inhibition [13]: 32%
C[C@@H](c1ccccc1)n1c2c(c3c(N)nc(-c4ccccn4)nc31)CCCC2	–	12500 nM	inhibition [8]: 38%
C[C@H](c1ccccc1)n1c2c(c3c(N)nc(-c4cccnc4)nc31)CCCC2	–	1300 nM	inhibition [8]: 46%
Cc1c(C)n([C@H](C)c2ccccc2)c2nc(-c3ccccc3)nc(N)c12	–	–	Ki [15]: 3710 nM
Nc1nc(-c2ccccn2)nc2c1c1c(n2-c2ccccc2)CCCC1	42%	8900 nM	–

Second part, led by results:

inhibition [1]	Ki [5]	Structure (SMILES)	further results
14%	–	COc1ccccc1-c1nc(N)c2c(C)c(C)n([C@H](C)c3ccccc3)c2n1	inhibition [2]: 38%
2%	3580 nM	Cc1c(C)n([C@H](C)c2ccccc2)c2nc(-c3ccccc3)nc(NCCN)c12	Ratio [3]: 7; solubility [4]: 24.2 µM (≈ 9.33 µg/mL)
–	46 nM	Cc1c(C)n([C@H](C)c2ccccc2)c2nc(-c3ccncc3)nc(N)c12	Ki [6]: 1.3 µM; Ki [11]: 8.8 nM
46%	240 nM	Cc1c(C)n([C@H](C)c2ccccc2)c2nc(-c3ccccc3O)nc(N)c12	–
26%	18300 nM	Cc1c(C)n([C@H](C)c2ccccc2)c2nc(-c3ccccc3)nc(N[C@@H](C)c3ccccc3)c12	–
–	92 nM	C[C@H](c1ccccc1)n1c2ccccc2c2c(N)nc(-c3cccnc3)nc21	inhibition [7]: 47%
38%	–	Cc1c(C)n([C@H](C)c2ccccc2)c2nc(C(C)c3ccccc3)nc(N)c12 (stereo partly specified)	inhibition [2]: 33%
36%	2600 nM	CCC(CO)Nc1nc(-c2ccc(Cl)cc2)nc2c1c(C)c(C)n2[C@H](C)c1ccccc1 (stereo partly specified)	Ratio [3]: 4; solubility [4]: 11.2 µM (≈ 5.03 µg/mL)
19%	–	Cc1c(C)n([C@H](C)c2ccccc2)c2nc(-c3ccccc3)nc(NC3CCCC3)c12	inhibition [2]: 41%
3%	–	Cc1c(C)n([C@H](C)c2ccccc2)c2nc(-c3cccnc3)nc(N)c12	inhibition [14]: 35%
–	490 nM	Cc1c(C)n([C@H](C)c2ccccc2)c2nc(-c3cc[n+]([O-])cc3)nc(N)c12	Ki [6]: 5.9 µM
–	21 nM	C[C@H](c1ccccc1)n1c2ccccc2c2c(N)nc(-c3ccncc3)nc21	Ki [15]: 1850 nM; Ratio [3]: 142; solubility [4]: 3 µM (≈ 1.1 µg/mL)
